Results on ten molecules are retold here after ChEMBL document CHEMBL3352286, “Submonomer synthesis of azapeptide ligands of the Insulin Receptor Tyrosine Kinase domain” (Bioorg Med Chem Lett, 2014).

Data set [1] can be described thus: Retention time of the compound using 2 to 90% MeOH in H2O with 0.1% FA over 15 mins by RP-LC method. In kind it is physicochemical. The note with it: 0.25 h. Summed up: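 Reversed-phase LC with UV detection at 214 nm; gradient of 2–90% MeOH in H2O containing 0.1% formic acid over 15 min; retention time in minutes.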
For data set [2], the target named is Insulin receptor (Homo sapiens) (UniProt P06213). The data set can be described thus: Inhibition of human active insulin receptor tyrosine kinase domain (amino acids 1005 to 1310) assessed as residual autophosphorylation level at 400 uM using 1000 uM ATP and insulin by BCIP/NBT staining based colorimetry and immunoblotting. Summed up: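 Recombinant IRTK domain (residues 1005–1310), 200 ng/mL, incubated with 1000 µM ATP and peptide ligand in reaction buffer for 20 min at 37 °C, then quenched. Samples were resolved by denaturing 10% Bis-Tris PAGE and transferred to PVDF, which was blocked overnight in 2% BSA/TBST. Blots were probed with anti-phospho-IR/IGF1R (Tyr1158/1162/1163) and an AP-conjugated goat anti-rabbit IgG, and developed colorimetrically with BCIP/NBT.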
On the technique in general: Immunoblotting shows a protein as a band on a membrane.

Data set [3] can be described thus: Retention time of the compound using 2 to 90% MeCN in H2O with 0.1% FA over 15 mins by RP-LC method. In kind it is physicochemical. The conditions noted are these: 0.25 h.
Data set [4] addresses Insulin receptor (Homo sapiens) (UniProt P06213). The data set can be described thus: Stimulation of human active insulin receptor tyrosine kinase domain (amino acids 1005 to 1310) assessed as increase in autophosphorylation at 400 uM using 1000 uM ATP and insulin by BCIP/NBT staining based colorimetry and immunoblotting.
For data set [5] the target is unchanged. As to the kind of experiment: Inhibition of human active insulin receptor tyrosine kinase domain (amino acids 1005 to 1310) assessed as reduction in autophosphorylation at 400 uM using 1000 uM ATP and insulin by BCIP/NBT staining based colorimetry and immunoblotting.
The target is the same in data set [6]. The data set can be described thus: Inhibition of IRTK (unknown origin) assessed as reduction in enzyme phosphorylation at 4 mM.
Data set [7] has as its target Insulin receptor (Rattus norvegicus) (UniProt P15127). The data set can be described thus: Inhibition of rat liver IRTK assessed as reduction in enzyme phosphorylation at 4 mM.

Starred links: 1 amine or outer side, 2 acyl side, 3 side chain; linkers in the order of their positions; H or OH if unused. Non-standard residues stand in square brackets, D forms with d. Residues, ends and D or L forms follow the SMILES beside them. azaTyr = O=C(N(Cc1ccc(O)cc1)N[*:1])[*:2]; X1 = O=C(N(Cc1ccc(O)c(O)c1)N[*:1])[*:2]; azaPhe = O=C(N(Cc1ccccc1)N[*:1])[*:2]; X3 = CC[C@H](C)N(N[*:1])C(=O)[*:2]; X2 = O=C(O)CCN(N[*:1])C(=O)[*:2]; AzaAla = CN(N[*:1])C(=O)[*:2]; azaGly = NNC(=O)O

Insulin receptor (Homo sapiens), sequence (P06213 28-758 limits assumed): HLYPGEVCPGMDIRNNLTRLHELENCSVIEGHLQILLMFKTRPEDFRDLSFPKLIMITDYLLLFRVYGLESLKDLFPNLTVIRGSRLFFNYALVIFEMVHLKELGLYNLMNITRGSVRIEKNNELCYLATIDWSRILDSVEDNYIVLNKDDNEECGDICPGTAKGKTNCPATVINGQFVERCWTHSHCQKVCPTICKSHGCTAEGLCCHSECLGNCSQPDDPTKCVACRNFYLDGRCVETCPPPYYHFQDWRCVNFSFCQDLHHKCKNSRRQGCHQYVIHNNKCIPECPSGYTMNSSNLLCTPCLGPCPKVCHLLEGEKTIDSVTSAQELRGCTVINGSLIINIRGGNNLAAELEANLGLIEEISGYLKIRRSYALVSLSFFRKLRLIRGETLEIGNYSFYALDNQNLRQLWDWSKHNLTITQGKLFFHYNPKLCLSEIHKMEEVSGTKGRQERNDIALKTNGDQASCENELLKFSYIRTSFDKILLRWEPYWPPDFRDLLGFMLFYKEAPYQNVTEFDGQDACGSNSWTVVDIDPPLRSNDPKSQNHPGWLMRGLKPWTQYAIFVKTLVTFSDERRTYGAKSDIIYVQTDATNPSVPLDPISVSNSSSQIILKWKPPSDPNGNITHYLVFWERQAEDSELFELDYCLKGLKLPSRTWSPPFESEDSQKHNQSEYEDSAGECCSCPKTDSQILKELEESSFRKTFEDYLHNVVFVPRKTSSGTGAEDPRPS
Insulin receptor (Homo sapiens), sequence (P06213 763-1382 limits assumed): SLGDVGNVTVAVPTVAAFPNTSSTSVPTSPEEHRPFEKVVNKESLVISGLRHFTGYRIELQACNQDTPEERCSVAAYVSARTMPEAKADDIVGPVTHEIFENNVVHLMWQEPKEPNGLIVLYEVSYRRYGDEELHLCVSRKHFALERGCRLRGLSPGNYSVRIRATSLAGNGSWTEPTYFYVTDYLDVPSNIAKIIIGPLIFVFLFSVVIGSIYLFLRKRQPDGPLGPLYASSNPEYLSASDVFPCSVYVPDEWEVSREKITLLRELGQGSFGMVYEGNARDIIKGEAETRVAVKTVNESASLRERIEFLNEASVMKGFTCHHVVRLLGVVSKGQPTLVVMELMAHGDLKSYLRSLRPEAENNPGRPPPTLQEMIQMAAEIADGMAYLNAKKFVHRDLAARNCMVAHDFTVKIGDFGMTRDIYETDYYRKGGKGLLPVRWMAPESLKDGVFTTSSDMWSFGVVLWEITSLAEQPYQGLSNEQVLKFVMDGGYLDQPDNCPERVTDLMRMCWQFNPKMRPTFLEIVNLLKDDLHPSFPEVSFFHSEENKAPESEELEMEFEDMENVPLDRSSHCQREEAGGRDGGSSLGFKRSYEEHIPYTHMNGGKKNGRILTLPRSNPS
Insulin receptor (Rattus norvegicus), sequence (P15127 27-759 limits assumed): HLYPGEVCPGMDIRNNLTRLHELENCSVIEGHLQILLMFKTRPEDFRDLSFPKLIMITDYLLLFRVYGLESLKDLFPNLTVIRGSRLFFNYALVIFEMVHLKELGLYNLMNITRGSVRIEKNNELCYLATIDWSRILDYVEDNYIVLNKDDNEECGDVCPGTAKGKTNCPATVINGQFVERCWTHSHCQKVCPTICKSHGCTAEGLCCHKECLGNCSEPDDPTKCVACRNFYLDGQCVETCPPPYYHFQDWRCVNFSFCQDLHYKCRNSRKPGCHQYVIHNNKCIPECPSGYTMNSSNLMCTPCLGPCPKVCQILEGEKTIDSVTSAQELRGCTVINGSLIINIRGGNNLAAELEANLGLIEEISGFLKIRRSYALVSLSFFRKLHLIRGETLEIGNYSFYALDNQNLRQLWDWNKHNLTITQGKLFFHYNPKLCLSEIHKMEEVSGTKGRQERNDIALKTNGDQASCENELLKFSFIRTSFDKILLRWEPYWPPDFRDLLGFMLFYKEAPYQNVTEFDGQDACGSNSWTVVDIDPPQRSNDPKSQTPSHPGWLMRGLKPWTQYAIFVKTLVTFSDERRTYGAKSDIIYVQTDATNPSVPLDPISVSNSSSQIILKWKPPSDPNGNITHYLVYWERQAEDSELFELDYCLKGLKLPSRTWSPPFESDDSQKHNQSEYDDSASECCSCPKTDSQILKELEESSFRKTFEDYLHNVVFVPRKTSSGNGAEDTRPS
Insulin receptor (Rattus norvegicus), sequence (P15127 764-1383 limits assumed): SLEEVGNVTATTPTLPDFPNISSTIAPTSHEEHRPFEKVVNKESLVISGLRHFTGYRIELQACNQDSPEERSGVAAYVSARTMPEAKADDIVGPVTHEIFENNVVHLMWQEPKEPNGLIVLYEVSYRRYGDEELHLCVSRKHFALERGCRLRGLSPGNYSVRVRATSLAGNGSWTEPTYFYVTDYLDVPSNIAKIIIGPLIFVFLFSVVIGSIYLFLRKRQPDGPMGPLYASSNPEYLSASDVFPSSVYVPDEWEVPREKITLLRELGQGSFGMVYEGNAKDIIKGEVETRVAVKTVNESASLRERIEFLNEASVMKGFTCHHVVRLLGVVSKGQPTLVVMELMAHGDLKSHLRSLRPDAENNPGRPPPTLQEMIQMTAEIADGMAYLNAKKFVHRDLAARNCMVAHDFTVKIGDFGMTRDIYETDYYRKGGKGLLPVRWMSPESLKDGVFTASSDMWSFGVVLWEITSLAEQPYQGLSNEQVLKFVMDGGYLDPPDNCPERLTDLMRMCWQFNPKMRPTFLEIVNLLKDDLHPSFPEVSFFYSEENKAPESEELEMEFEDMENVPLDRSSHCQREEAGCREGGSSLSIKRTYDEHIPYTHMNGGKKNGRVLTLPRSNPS

For `CC(=O)N[C@@H](CC(=O)O)C(=O)NN(C)C(=O)N[C@@H](Cc1ccc(O)cc1)C(=O)N[C@@H](CCC(=O)O)C(=O)N[C@H](C(N)=O)[C@@H](C)O` (Ac-D[AzaAla]YET-NH2), the Retention_time in data set [1] is on record as 7.42 min; in data set [3], 5.26 min. For the same molecule, the Activity in data set [2] amounted to 74%.

For the molecule `CC[C@H](C)[C@H](NC(=O)[C@H](CC(=O)O)NC(C)=O)C(=O)NN(Cc1ccc(O)c(O)c1)C(=O)N[C@@H](CCC(=O)O)C(=O)N[C@H](C(N)=O)[C@@H](C)O` (Ac-DI[X1]ET-NH2), the values for the Retention_time in data set [1] and in data set [3] were 8.9 min and 6.33 min, respectively. In addition, the figures for the Activity in data set [2] and in data set [4] were 128% and 30%, respectively.

In the case of `CC[C@H](C)[C@H](NC(=O)[C@H](CC(=O)O)NC(C)=O)C(=O)NN(Cc1ccc(O)cc1)C(=O)N[C@@H](CCC(=O)O)C(=O)N[C@H](C(N)=O)[C@@H](C)O` (Ac-DI[azaTyr]ET-NH2), the values for the Retention_time in data set [1] and in data set [3] were 9.95 min and 6.68 min, respectively. Further, the inhibition in data set [5] stood at 50%. Moreover, the Activity in data set [2] worked out at 40%.

Take Ac-DIFET-NH2: the inhibition in data set [6] was found to be 20%. Further, the Activity in data set [2] was found to be 84%.

Consider `CC[C@H](C)N(NC(=O)[C@H](CC(=O)O)NC(C)=O)C(=O)N[C@@H](Cc1ccc(O)cc1)C(=O)N[C@@H](CCC(=O)O)C(=O)N[C@H](C(N)=O)[C@@H](C)O` (Ac-D[X3]YET-NH2), for which the Retention_time in data set [1] came to 6.97 min; in data set [3] it was 5.13 min. In addition, in data set [2], the Activity was 73%.

`CC[C@H](C)[C@H](NC(=O)[C@H](CC(=O)O)NC(C)=O)C(=O)NN(Cc1ccccc1)C(=O)N[C@@H](CCC(=O)O)C(=O)N[C@H](C(N)=O)[C@@H](C)O` (Ac-DI[azaPhe]ET-NH2): the Retention_time amounted to 11.76 min in data set [1] and 7.76 min in data set [3]. In data set [2], the Activity came to 67%.

Take `CC(C)(C)c1cc(C=C(C#N)C#N)cc(Br)c1O`: in data set [5], the inhibition worked out at 80%.

Turning to `CC(=O)N[C@@H](CC(=O)O)C(=O)NNC(=O)N[C@@H](Cc1ccc(O)cc1)C(=O)N[C@@H](CCC(=O)O)C(=O)N[C@H](C(N)=O)[C@@H](C)O` (Ac-D[azaGly]YET-NH2), the Retention_time in data set [1] is on record as 6.99 min; in data set [3], 5.04 min. For the same molecule, the Activity in data set [2] stood at 61%.

Take Ac-DIYET-NH2: the inhibition is < 10% in data set [5] and 80% in data set [7]. Further, the Activity in data set [2] was 82%.

Take `CC[C@H](C)[C@H](NC(=O)[C@H](CC(=O)O)NC(C)=O)C(=O)N[C@@H](Cc1ccc(O)cc1)C(=O)NN(CCC(=O)O)C(=O)N[C@H](C(N)=O)[C@@H](C)O` (Ac-DIY[X2]T-NH2): the Retention_time in data set [1] is recorded as 9.61 min; in data set [3], 6.41 min. For the same molecule, the Activity in data set [2] is 110%; in data set [4], 10%.

As a reminder, the inhibition is the relative decrease from the control value, in per cent.
